Here are results for one compound from ChEMBL document CHEMBL3860061, “A Novel Parkinson's Disease Drug Candidate with Potent Anti-neuroinflammatory Effects through the Src Signaling Pathway” (J Med Chem, 2016).

Active and inactive are the calls of the source. No cut-off for these calls is given here. Where only a bound is given, the exact number is not on record here.

For series [1], the system named is Mus musculus. The series can be described thus: Neuroprotective activity in MPTP/probenecid-induced chronic C57/BL mouse Parkinson's disease model assessed as improvement in motor behavior at 5 to 20 mg/kg dosed once daily for 7 weeks post 10 doses of MPTP/probenecid for 5 weeks measured after last MPTP/probenecid dose by rotarod test. The format is functional, organism-based. The procedure, abridged: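 Chronic MPTP/probenecid model (10 doses over 5 weeks), then agent (5–20 mg/kg) or L-DOPA 20 mg/kg daily for 7 weeks. Rotarod at 14 rpm, up to 120 s, fall latency from three trials 1 h apart. Pole test: gauze-wrapped 50 cm pole, descent scored 1–5, two trials 1 h apart after pre-training. n = 15.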
A general note: Falling from the rotarod earlier than controls is read as motor impairment.

Series [2] has as its system Mus musculus. The series can be described thus: Effect on ROCK1 protein expression level in midbrain of MPTP/probenecid-induced chronic C57/BL mouse Parkinson's disease model at 5 to 20 mg/kg dosed once daily for 7 weeks post 10 doses of MPTP/probenecid for 5 weeks by Western blot analysis. The format is functional, organism-based. Background: Immunoblotting shows a protein as a band on a membrane.

Series [3] can be described thus: Drug uptake in ICR mouse plasma at 50 mg/kg, ig after 5 mins by LC/MS/MS analysis. The format is ADME, organism-based. Conditions: in vivo, po.
In series [4] the test system is Mus musculus. The experiment in a line: Neuroprotective activity in MPTP-induced subacute C57/BL mouse Parkinson's disease model assessed as reversal of decline of TH-positive neuron levels in substantia nigra at 10 to 20 mg/kg […] dosed 30 mins prior to each MPTP injection for 5 days and administered continuously for 7 days post last MPTP dose by 3,3'-diaminobenzidine staining based light microscopic analysis. The series is classed as functional, organism-based. The procedure, abridged: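 Sub-acute MPTP model (30 mg/kg i.p. × 5 days) with agent (5–20 mg/kg) or L-DOPA pre-dosing and 7 days of continued dosing. Fixed brains cut at 40 µm on a freezing microtome; coronal nigral sections stained with anti-TH and DAB/peroxide; TH-positive cells counted blind by light microscopy.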

Series [5] has as its system Mus musculus. The series can be described thus: Antineuro-inflammatrory activity in MPTP-induced subacute C57/BL mouse Parkinson's disease model assessed as decrease in TNF-alpha levels in midbrain at 10 to 20 mg/kg […] dosed 30 mins prior to each MPTP injection for 5 days and administered continuously for 7 days post last MPTP dose measured on day 12 post last dose by ELISA. The series is classed as functional, organism-based. (In general: ELISA stands for enzyme-linked immunosorbent assay.)

The subject of series [6] is Mus musculus. The experiment in a line: Neuroprotective activity in alpha-syn A53T transgenic B6C3H mouse assessed as improvement in motor behavior at 5 to 20 mg/kg dosed once daily for 12 consecutive weeks by pole test. The format is functional, organism-based.
Series [7] in a line: Toxicity in ICR mouse assessed as mortality administered through oral gavage. The format is organism-based. Conditions: in vivo.
Series [8] concerns Mus musculus. The experiment in a line: Nephrotoxicity in ICR mouse at 250 to 1000 mg/kg administered through oral gavage for 14 consecutive days. The series is classed as toxicity, organism-based. The note with it: in vivo. The procedure, abridged:
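Mice dosed by oral gavage at 250, 500 and 1000 mg/kg for 14 consecutive days. General condition monitored throughout; liver and kidney clinical chemistry assessed.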

Series [9] has as its system Mus musculus. The experiment in a line: In vivo inhibition of Src in MPTP/probenecid-induced chronic C57/BL mouse Parkinson's disease model assessed as effect on Akt expression level in midbrain at 5 to 20 mg/kg dosed once daily for 7 weeks post 10 doses of MPTP/probenecid for 5 weeks by iTRAQ-labelled 2D-LC/MS/MS analysis. The series is classed as functional, organism-based.

The subject of series [10] is Mus musculus. The series can be described thus: Antineuro-inflammatrory activity in MPTP-induced subacute C57/BL mouse Parkinson's disease model assessed as decrease in IL-1beta levels in midbrain at 10 to 20 mg/kg […] dosed 30 mins prior to each MPTP injection for 5 days and administered continuously for 7 days post last MPTP dose measured on day 12 post last dose by ELISA. The format is functional, organism-based. An outline of the steps: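 Male C57/BL mice (22–25 g) received MPTP hydrochloride 30 mg/kg i.p. daily for 5 days. Test agent (5, 10, 20 mg/kg) or L-DOPA 20 mg/kg, suspended in 0.5% CMC-Na, given 30 min before each MPTP injection, then continued for 7 more days. On day 12 the midbrain was homogenised in non-denaturing lysis buffer with protease inhibitor and IL-1β or TNF-α measured by ELISA, n = 6, mean ± SD.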

Series [11] has as its system Mus musculus. The experiment in a line: Neuroprotective activity in alpha-syn A53T transgenic B6C3H mouse assessed as reversal of decline of TH-positive neuron levels in substantia nigra at 10 to 20 mg/kg dosed once daily for 12 consecutive weeks by 3,3'-diaminobenzidine staining based light microscopic analysis. The format is functional, organism-based. The procedure, abridged: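 Transgenic male B6;C3H A53T α-syn mice, starting at 4 months, were given drug once daily for 12 weeks in 0.5% CMC-Na. Fixed brains were sectioned at 40 µm on a freezing microtome. Substantia nigra coronal sections were immunostained for TH, visualized with DAB and peroxide, and positive neurons counted by light microscopy under blinding.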

The subject of series [12] is Mus musculus. The experiment in a line: Antineuro-inflammatrory activity in MPTP/probenecid-induced chronic C57/BL mouse Parkinson's disease model assessed as decrease in TNF-alpha level in midbrain at 10 to 20 mg/kg dosed once daily for 7 weeks post 10 doses of MPTP/probenecid for 5 weeks measured after last MPTP/probenecid dose by ELISA. The series is classed as functional, organism-based. An outline of the steps: (§1)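 Male C57/BL mice (22–25 g) received 10 doses of MPTP hydrochloride (25 mg/kg in saline, s.c.) plus probenecid (250 mg/kg in DMSO, i.p.) over 5 weeks. Only mice failing the rotarod afterwards were randomised to agent (5, 10, 20 mg/kg) or L-DOPA 20 mg/kg in 0.5% CMC-Na, once daily for 7 weeks. Midbrain lysate in non-denaturing buffer with protease inhibitor; IL-1β or TNF-α by ELISA, n = 6.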

The test system of series [13] is Mus musculus. The series can be described thus: Effect on ARHGAP21 protein expression level in midbrain of MPTP/probenecid-induced chronic C57/BL mouse Parkinson's disease model at 5 to 20 mg/kg dosed once daily for 7 weeks post 10 doses of MPTP/probenecid for 5 weeks by iTRAQ-labelled 2D-LC/MS/MS analysis. The format is functional, organism-based.
Series [14] deals with Mus musculus. The series can be described thus: Effect on ROCK1 protein expression level in midbrain of MPTP/probenecid-induced chronic C57/BL mouse Parkinson's disease model at 5 to 20 mg/kg dosed once daily for 7 weeks post 10 doses of MPTP/probenecid for 5 weeks by iTRAQ-labelled 2D-LC/MS/MS analysis. The series is classed as functional, organism-based.
Series [15] relates to Mus musculus. The experiment in a line: Neuroprotective activity in alpha-syn A53T transgenic B6C3H mouse assessed as improvement in motor behavior at 5 to 20 mg/kg dosed once daily for 12 consecutive weeks by rotarod test. The format is functional, organism-based. An outline of the steps:
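Male B6;C3H mice overexpressing mutant alpha-syn (A53T), housed on a 12-h light/dark cycle at 24 °C and 60% humidity, were acclimatised for 1 week. Daily dosing ran 12 consecutive weeks from 4 months of age. Wild-type mice received 0.5% CMC-Na, and L-DOPA 20 mg/kg was the reference. Rotarod ran at 14 rpm for up to 120 s, recording latency to first fall. Each mouse had three trials with 1 h rest between them. n = 15; mean ± SD.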

The subject of series [16] is Mus musculus. The series can be described thus: Antineuro-inflammatrory activity in MPTP/probenecid-induced chronic C57/BL mouse Parkinson's disease model assessed as decrease in IL-1beta level in midbrain at 10 to 20 mg/kg dosed once daily for 7 weeks post 10 doses of MPTP/probenecid for 5 weeks measured after last MPTP/probenecid dose for 5 weeks by ELISA. The format is functional, organism-based. An outline of the steps:
as §1

`COc1cc(OC)c(CN[C@@H](CO)C(=O)O)c(OC)c1`: the result with Mus musculus [1], in the series with Mus musculus [2], in the series on Mus musculus [4], in the series with Mus musculus [5], in the series on Mus musculus [6] and in the series with Mus musculus [10] was Active. For the same compound, the outcome with Mus musculus [11], in the series on Mus musculus [12], with Mus musculus [13], in the series on Mus musculus [14], in the series on Mus musculus [15] and in the series on Mus musculus [16] was Active. Further, the Drug uptake entry in series [3] was “Active”. Also, in series [7], the LD50 was more than 5000 mg/kg. Besides, the Activity result in the series with Mus musculus [8] was “Non-Toxic”. The inhibition result in the series on Mus musculus [9] is “Active”.

Usually LD50 stands for the dose expected to kill half of the subjects tested.
